In paper PMC4293084 (Nature communications, 2015):

What was measured:
[1] = system: EI^Q (H189Q); experiment: Enzyme kinetic assay; assay type: biochemical, E. coli; conditions: 37°C
Procedure, shortened: (§1)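 Wild-type E. coli Enzyme I or its H189Q or H189A active-site mutant, expressed and purified. PEP hydrolysis to inorganic phosphate and pyruvate was followed spectrophotometrically at 37°C with a coupled phosphate-detection kit. Enzymatic velocities at varying PEP were fit to the Michaelis-Menten equation to give Km. For display, velocities were normalised to each fit's maximum velocity.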

[2] = system: isolated EIC; conditions: cited from earlier work
[3] = system: EI^WT; experiment: Enzyme kinetic assay; assay type: biochemical, E. coli; conditions: 37°C
Procedure, shortened: as §1

[4] = system: EI^A (H189A); experiment: Enzyme kinetic assay; assay type: biochemical, E. coli; conditions: 37°C
Procedure, shortened: as §1

For `C=C(OP(=O)(O)O)C(=O)O` [PEP, phosphoenolpyruvate], the Km [1] is listed as roughly 130 µM, the Km [2] is listed as roughly 370 µM and the Km [3] is listed as roughly 330 µM. The Km [4] was less than 50 µM.
